From ChEMBL document CHEMBL3813637, “Synthesis and Antiproliferative and Metabolic Evaluations of Novel Securinine Derivatives” (ACS Med Chem Lett, 2016)
pIC50: −log10 of the molar value.

Assays:
[1] = Antiproliferative activity against human HCT116 cells assessed as reduction in cell viability at 20 uM after 72 hrs by ATPlite assay; format: functional; conditions: HCT-116, 72 h, read-out: GI
Outline: (§1)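 HCT-116 human colon cancer cells exposed to compound for 72 h at 20, 10 or 1 μM. Growth inhibition is expressed as percentage relative to nontreated cells.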

[2] = Antiproliferative activity against human HCT116 cells assessed as reduction in cell viability after 72 hrs by ATPlite assay; format: functional, cell-based; conditions: HCT-116, 72 h
Outline: (§2)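 IC50 determined in human cancer cell lines (HCT-116, A-375 melanoma, HL-60, A-549). Camptothecin and etoposide served as reference compounds.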

[3] = Antiproliferative activity against human HCT116 cells assessed as reduction in cell viability at 1 uM after 72 hrs by ATPlite assay; format: functional; conditions: HCT-116, 72 h, read-out: GI; outline: as §1
[4] = Antiproliferative activity against human HCT116 cells assessed as reduction in cell viability at 10 uM after 72 hrs by ATPlite assay; format: functional; conditions: HCT-116, 72 h, read-out: GI; outline: as §1
[5] = Antiproliferative activity against human HL60 cells assessed as reduction in cell viability after 72 hrs by ATPlite assay; format: functional, cell-based; conditions: HL-60, 72 h; outline: as §2
A549 = test: Antiproliferative activity against human A549 cells assessed as reduction in cell viability after 72 hrs by ATPlite assay; format: functional, cell-based; conditions: A549, 72 h
Outline: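 IC50 values were determined on a panel of four human cancer lines (HCT-116, A-549, HL-60, A-375), with camptothecin and etoposide as reference compounds.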

A-375 = test: Antiproliferative activity against human A375 cells assessed as reduction in cell viability after 72 hrs by ATPlite assay; format: functional, cell-based; conditions: A-375, 72 h; outline: as §2

With `CC(C)(C)OC(=O)NCC#CC1=C[C@@H]2C[C@@]3(OC(=O)C=C13)[C@H]1CCCCN21` the inhibition of growth at 20 µM [1] was 100%, the pIC50 [2] was 5.78 and the inhibition of growth at 1 µM [3] was 79.3%. The inhibition of growth at 10 µM [4] was 100%, the pIC50 [5] was 5.30 and the pIC50 (A549) was 5.58. It also gave a pIC50 (A-375) of 6.44.

Work on `CC(C)(C)OC(=O)NC1CCC(C#CC2=C[C@@H]3C[C@@]4(OC(=O)C=C24)[C@H]2CCCCN32)CC1` (stereo partly specified) yielded an inhibition of growth at 20 µM [1] of 100%, an inhibition of growth at 1 µM [3] of 93.4% and an inhibition of growth at 10 µM [4] of 100%.

For `O=C1C=C2C(C#Cc3ccc(F)cc3)=C[C@@H]3C[C@@]2(O1)[C@H]1CCCCN31`, the inhibition of growth at 20 µM [1] was 100%, the pIC50 [2] was 5.61 and the inhibition of growth at 1 µM [3] was 87.3%. For the same molecule, the inhibition of growth at 10 µM [4] was 99.9%, the pIC50 [5] was less than 5.00 and the pIC50 (A549) was 5.40. The pIC50 (A-375) was 5.55.

In the case of `O=Cc1ccc(C2=C[C@@H]3C[C@@]4(OC(=O)C=C24)[C@H]2CCCCN32)cc1`, the inhibition of growth at 20 µM [1] was 34.6%, the inhibition of growth at 1 µM [3] was -0.7% and the inhibition of growth at 10 µM [4] was 9.5%.

With `Cc1ccc(C#CC2=C[C@@H]3C[C@@]4(OC(=O)C=C24)[C@H]2CCCCN32)cc1` the inhibition of growth at 20 µM [1] was 100%, the inhibition of growth at 1 µM [3] was 64% and the inhibition of growth at 10 µM [4] was 100%. The pIC50 [5] was less than 5.00, the pIC50 (A549) was less than 5.00 and the pIC50 (A-375) was 5.76.

Molecule `O=C1C=C2C(C#CCCCO)=C[C@@H]3C[C@@]2(O1)[C@H]1CCCCN31` has an inhibition of growth at 20 µM [1] of 96.9%, an inhibition of growth at 1 µM [3] of 5.9% and an inhibition of growth at 10 µM [4] of 64.3%.

In the case of `Cc1cccc(C2=C[C@@H]3C[C@@]4(OC(=O)C=C24)[C@H]2CCCCN32)c1`, the inhibition of growth at 20 µM [1] was 33.8%, the inhibition of growth at 1 µM [3] was 5.7% and the inhibition of growth at 10 µM [4] was 15.6%.

For `O=C1C=C2C(c3ccco3)=C[C@@H]3C[C@@]2(O1)[C@H]1CCCCN31`, the inhibition of growth at 20 µM [1] was 45.5%, the inhibition of growth at 1 µM [3] was 6% and the inhibition of growth at 10 µM [4] was 23.8%.

For `O=C1C=C2C(I)=C[C@@H]3C[C@@]2(O1)[C@H]1CCCCN31`, the inhibition of growth at 20 µM [1] was 100%, the inhibition of growth at 1 µM [3] was 80.9% and the inhibition of growth at 10 µM [4] was 100%.

Molecule `O=C1C=C2C(C#CC3CC3)=C[C@@H]3C[C@@]2(O1)[C@H]1CCCCN31` has an inhibition of growth at 20 µM [1] of 93.9%, an inhibition of growth at 1 µM [3] of 5.9% and an inhibition of growth at 10 µM [4] of 94.8%.

`COC(=O)c1ccc(C2=C[C@@H]3C[C@@]4(OC(=O)C=C24)[C@H]2CCCCN32)cc1` gave an inhibition of growth at 20 µM [1] of 23.9%, an inhibition of growth at 1 µM [3] of -3.6% and an inhibition of growth at 10 µM [4] of 10.5%.

In the case of `O=C1C=C2C(c3ccc(C(F)(F)F)cc3)=C[C@@H]3C[C@@]2(O1)[C@H]1CCCCN31`, the inhibition of growth at 20 µM [1] was 80.4%, the inhibition of growth at 1 µM [3] was -1.5% and the inhibition of growth at 10 µM [4] was 47.9%.

`CC(C)(O)C#CC1=C[C@@H]2C[C@@]3(OC(=O)C=C13)[C@H]1CCCCN21` showed an inhibition of growth at 20 µM [1] of 97.7%, an inhibition of growth at 1 µM [3] of 10.3% and an inhibition of growth at 10 µM [4] of 91.6%.

Molecule `C[Si](C)(C)C#CC1=C[C@@H]2C[C@@]3(OC(=O)C=C13)[C@H]1CCCCN21` has an inhibition of growth at 20 µM [1] of 99.3%, an inhibition of growth at 1 µM [3] of 10.1% and an inhibition of growth at 10 µM [4] of 99%.

`CC(C)(C)OC(=O)NCCCC#CC1=C[C@@H]2C[C@@]3(OC(=O)C=C13)[C@H]1CCCCN21` gave an inhibition of growth at 20 µM [1] of 99.9%, an inhibition of growth at 1 µM [3] of 60.1% and an inhibition of growth at 10 µM [4] of 98.8%.

`O=C1C=C2C(C#CCO)=C[C@@H]3C[C@@]2(O1)[C@H]1CCCCN31` gave an inhibition of growth at 20 µM [1] of 98.9%, an inhibition of growth at 1 µM [3] of 5% and an inhibition of growth at 10 µM [4] of 94.9%.

`CCCCCC#CC1=C[C@@H]2C[C@@]3(OC(=O)C=C13)[C@H]1CCCCN21` gave an inhibition of growth at 20 µM [1] of 97.5%, an inhibition of growth at 1 µM [3] of 10.2% and an inhibition of growth at 10 µM [4] of 96.6%.

`O=C1C=C2C(c3ccccc3)=C[C@@H]3C[C@@]2(O1)[C@H]1CCCCN31` gave an inhibition of growth at 20 µM [1] of 24.1%, an inhibition of growth at 1 µM [3] of -3.8% and an inhibition of growth at 10 µM [4] of 9.2%.

Work on `O=C1C=C2C(c3ccc(Br)cc3)=C[C@@H]3C[C@@]2(O1)[C@H]1CCCCN31` yielded an inhibition of growth at 20 µM [1] of 60.1%, an inhibition of growth at 1 µM [3] of -5.2% and an inhibition of growth at 10 µM [4] of 23%.

For `CC(C)(C)c1ccc(C2=C[C@@H]3C[C@@]4(OC(=O)C=C24)[C@H]2CCCCN32)cc1`, the inhibition of growth at 20 µM [1] was 30.6%, the inhibition of growth at 1 µM [3] was 0.9% and the inhibition of growth at 10 µM [4] was 9.7%.

In the case of `Cc1ccc(C2=C[C@@H]3C[C@@]4(OC(=O)C=C24)[C@H]2CCCCN32)cc1`, the inhibition of growth at 20 µM [1] was 30%, the inhibition of growth at 1 µM [3] was 0.3% and the inhibition of growth at 10 µM [4] was 11.7%.

Work on `O=C1C=C2C(C#Cc3cccnc3)=C[C@@H]3C[C@@]2(O1)[C@H]1CCCCN31` yielded an inhibition of growth at 20 µM [1] of 100%, an inhibition of growth at 1 µM [3] of 96.4% and an inhibition of growth at 10 µM [4] of 100%. The pIC50 [5] was less than 5.00, the pIC50 (A549) was 5.36 and the pIC50 (A-375) was 6.02.

With `CC(C)(C)C#CC1=C[C@@H]2C[C@@]3(OC(=O)C=C13)[C@H]1CCCCN21` the inhibition of growth at 20 µM [1] was 100%, the inhibition of growth at 1 µM [3] was 25.2% and the inhibition of growth at 10 µM [4] was 98.8%.

For `CCN(CC)c1ccc(C#CC2=C[C@@H]3C[C@@]4(OC(=O)C=C24)[C@H]2CCCCN32)cc1`, the inhibition of growth at 20 µM [1] was 100%, the inhibition of growth at 1 µM [3] was 98.2% and the inhibition of growth at 10 µM [4] was 100%.

With `O=C1C=C2C(C#Cc3ccccc3C(F)(F)F)=C[C@@H]3C[C@@]2(O1)[C@H]1CCCCN31` the inhibition of growth at 20 µM [1] was 100%, the inhibition of growth at 1 µM [3] was 55.8% and the inhibition of growth at 10 µM [4] was 99.9%.

Work on `O=C1C=C2C(C#CC3CCCCC3)=C[C@@H]3C[C@@]2(O1)[C@H]1CCCCN31` yielded an inhibition of growth at 20 µM [1] of 100%, an inhibition of growth at 1 µM [3] of 49.3% and an inhibition of growth at 10 µM [4] of 99.8%.

Molecule `O=C1C=C2C(C#Cc3ccc(N4CCCCC4)cc3)=C[C@@H]3C[C@@]2(O1)[C@H]1CCCCN31` has an inhibition of growth at 20 µM [1] of 100%, an inhibition of growth at 1 µM [3] of 98% and an inhibition of growth at 10 µM [4] of 100%.

`O=C1C=C2C(C#CC3C=CCCC3)=C[C@@H]3C[C@@]2(O1)[C@H]1CCCCN31` (stereo partly specified) gave an inhibition of growth at 20 µM [1] of 97.3%, an inhibition of growth at 1 µM [3] of 3.3% and an inhibition of growth at 10 µM [4] of 98.1%.

Work on `CCCCC#CC1=C[C@@H]2C[C@@]3(OC(=O)C=C13)[C@H]1CCCCN21` yielded an inhibition of growth at 20 µM [1] of 99.5%, an inhibition of growth at 1 µM [3] of 7.6% and an inhibition of growth at 10 µM [4] of 98.1%.

For `O=C1C=C2C(c3ccc(-c4ccccc4)cc3)=C[C@@H]3C[C@@]2(O1)[C@H]1CCCCN31`, the inhibition of growth at 20 µM [1] was 82.8%, the inhibition of growth at 1 µM [3] was 5.4% and the inhibition of growth at 10 µM [4] was 52.6%.

In the case of `O=C1C=C2C(c3ccc(F)cc3)=C[C@@H]3C[C@@]2(O1)[C@H]1CCCCN31`, the inhibition of growth at 20 µM [1] was 24%, the inhibition of growth at 1 µM [3] was 2.1% and the inhibition of growth at 10 µM [4] was 9.9%.

Work on `CC[C@@]1(O)C(=O)OCc2c1cc1n(c2=O)Cc2cc3ccccc3nc2-1` [CAMPTOTHECIN] yielded a pIC50 [2] of 8.52, a pIC50 [5] of 7.46 and a pIC50 (A549) of 8.05. It also gave a pIC50 (A-375) of 7.89.

With `COc1cccc2c1C(=O)c1c(O)c3c(c(O)c1C2=O)C[C@@](O)(C(=O)CO)C[C@@H]3O[C@H]1C[C@H](N)[C@H](O)[C@H](C)O1` [DOXORUBICIN] the inhibition of growth at 20 µM [1] was 95.6%, the inhibition of growth at 1 µM [3] was 99.6% and the inhibition of growth at 10 µM [4] was 94.3%.

With `COc1cc([C@@H]2c3cc4c(cc3[C@@H](O[C@@H]3O[C@@H]5CO[C@@H](C)O[C@H]5[C@H](O)[C@H]3O)[C@H]3COC(=O)[C@H]23)OCO4)cc(OC)c1O` [ETOPOSIDE] the pIC50 [2] was less than 5.00 and the pIC50 [5] was 6.07.
